Assay [1] relates to NCI-H460. Kind of assay: Induction of apoptosis in human NCI-H460 cells in serum free medium at 50 nM after 12 hrs by Hoechst 33342/propidium iodide staining based fluorescence microscopy. Type of assay: functional. In outline: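 NCI-H460 cells exposed to a single 50 nM concentration for 12 h. Cells stained with Hoechst 33342 and propidium iodide. Blue cells with condensed or fragmented nuclei were scored as apoptotic and red, ruptured cells as necrotic. Result given as % apoptotic cell death; N = 6, one-way ANOVA.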

In assay [2] the test system is NCI-H460. The assay is described as follows: Cytotoxicity against human NCI-H460 cells assessed as cell death in serum free medium at 10 nM after 12 hrs by Hoechst 33342/propidium iodide staining based fluorescence microscopy. Type of assay: functional. In outline:
(§1)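 NCI-H460 human lung cancer cells exposed 12 h to 10 nM–10 μM drug, including a 50 nM single-concentration test. Nuclei were stained with Hoechst 33342 and necrotic cells with propidium iodide. Apoptotic cells were scored by condensed or fragmented blue nuclei and necrotic cells by red PI staining. Total cell death (apoptosis plus necrosis) was recorded; N = 6.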

The subject of assay [3] is NCI-H460. The assay is described as follows: Cytotoxicity against human NCI-H460 cells assessed as cell death in serum free medium at 25 nM after 12 hrs by Hoechst 33342/propidium iodide staining based fluorescence microscopy. Type of assay: functional. A digest of the protocol:
as §1

In assay [4] the test system is NCI-H460. The assay is described as follows: Cytotoxicity against human NCI-H460 cells assessed as cell death in serum free medium at 50 nM after 12 hrs by Hoechst 33342/propidium iodide staining based fluorescence microscopy. Type of assay: functional. In outline:
as §1

Assay [5] has as its system NCI-H460. Kind of assay: Cytotoxicity against human NCI-H460 cells assessed as cell death in serum free medium at 75 nM after 12 hrs by Hoechst 33342/propidium iodide staining based fluorescence microscopy. It is filed as functional. A digest of the protocol:
as §1

Assay [6] has as its system NCI-H460. Kind of assay: Cytotoxicity against human NCI-H460 cells assessed as cell death in serum free medium at 100 nM after 12 hrs by Hoechst 33342/propidium iodide staining based fluorescence microscopy. It is filed as functional. In outline: as §1
Assay [7] relates to NCI-H460. Kind of assay: Cytotoxicity against human NCI-H460 cells assessed as cell death in serum free medium at 250 nM after 12 hrs by Hoechst 33342/propidium iodide staining based fluorescence microscopy. It is filed as functional. A digest of the protocol: as §1
The test system of assay [8] is NCI-H460. Kind of assay: Cytotoxicity against human NCI-H460 cells assessed as cell death in serum free medium at 500 nM after 12 hrs by Hoechst 33342/propidium iodide staining based fluorescence microscopy. It is filed as functional. A digest of the protocol:
as §1

Assay [9] concerns NCI-H460. The assay is described as follows: Cytotoxicity against human NCI-H460 cells assessed as cell death in serum free medium at 1000 nM after 12 hrs by Hoechst 33342/propidium iodide staining based fluorescence microscopy. It is filed as functional. A digest of the protocol: as §1
For assay [10], the system named is NCI-H460. The assay is described as follows: Cytotoxicity against human NCI-H460 cells assessed as cell death in serum free medium at 10000 nM after 12 hrs by Hoechst 33342/propidium iodide staining based fluorescence microscopy. Type of assay: functional. A digest of the protocol:
as §1

The subject of assay [11] is NCI-H460. The assay is described as follows: Induction of apoptosis in human NCI-H460 cells in serum free medium after 12 hrs by Hoechst 33342/propidium iodide staining based fluorescence microscopy. It is filed as functional, cell-based. Conditions: for pIC50: NCI-H460, 12 h. A digest of the protocol: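 NCI-H460 cells treated for 12 h at 10 nM to 10 μM. Total cell death (apoptosis plus necrosis) scored by Hoechst 33342/propidium iodide staining, with N = 6 and two-way ANOVA. IC50 obtained by nonlinear regression. Table values are the mean of three independent experiments with duplicate determinations.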

Assay [12] relates to NCI-H460. The assay is described as follows: Cytotoxicity against human NCI-H460 cells assessed as cell viability at 1 nM after 48 hrs by MTT assay. Type of assay: functional. The conditions noted are these: NCI-H460, 48 h, read-out: Activity. A digest of the protocol: (§2)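 Viability of NCI-H460 cells was measured by MTT (mitochondrial enzymatic activity) after 48 h exposure, within a dose series spanning 1 nM–10 μM. N = 9, analysed by two-way ANOVA.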

Assay [13] has as its system NCI-H460. The assay is described as follows: Cytotoxicity against human NCI-H460 cells assessed as cell viability at 10 nM after 48 hrs by MTT assay. It is filed as functional. Conditions: NCI-H460, 48 h, read-out: Activity. A digest of the protocol:
as §2

The test system of assay [14] is NCI-H460. Kind of assay: Cytotoxicity against human NCI-H460 cells assessed as cell viability at 25 nM after 48 hrs by MTT assay. The conditions noted are these: NCI-H460, 48 h, read-out: Activity. Type of assay: functional. In outline: as §2
(In general: Formazan colour is commonly taken as a measure of viable cells.)

For assay [15], the system named is NCI-H460. The assay is described as follows: Cytotoxicity against human NCI-H460 cells assessed as cell viability at 50 nM after 48 hrs by MTT assay. It is filed as functional. Conditions: NCI-H460, 48 h, read-out: Activity. A digest of the protocol: as §2
Assay [16] concerns NCI-H460. Kind of assay: Cytotoxicity against human NCI-H460 cells assessed as cell viability at 100 nM after 48 hrs by MTT assay. The conditions noted are these: NCI-H460, 48 h, read-out: Activity. It is filed as functional. In outline:
as §2

The test system of assay [17] is NCI-H460. The assay is described as follows: Cytotoxicity against human NCI-H460 cells assessed as cell viability at 500 nM after 48 hrs by MTT assay. It is filed as functional. Conditions: NCI-H460, 48 h, read-out: Activity. A digest of the protocol:
as §2

For assay [18], the system named is NCI-H460. The assay is described as follows: Cytotoxicity against human NCI-H460 cells assessed as cell viability at 1000 nM after 48 hrs by MTT assay. Type of assay: functional. The conditions noted are these: NCI-H460, 48 h, read-out: Activity. A digest of the protocol: as §2
Assay [19] deals with NCI-H460. The assay is described as follows: Cytotoxicity against human NCI-H460 cells assessed as cell viability after 48 hrs by MTT assay. Type of assay: functional. The conditions noted are these: NCI-H460, 48 h. A digest of the protocol:
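NCI-H460 cells were exposed to drug for 48 h, and viability was read by MTT as mitochondrial enzymatic activity. GI50 was derived from dose-response curves (1 nM–10 μM). Values are from three independent experiments with duplicate determinations, given with standard error of the mean.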

For assay [20], the system named is NCI-H460. The assay is described as follows: Growth inhibition of human NCI-H460 cells after 48 hrs by MTT assay. It is filed as functional. In outline:
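NCI-H460 viability measured by MTT (mitochondrial enzymatic activity) after 48 h exposure at 1 nM to 10 μM. GI50 derived from dose-response curves, with N = 9 and two-way ANOVA. Values are the mean of three independent experiments with duplicate determinations.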

Molecules are shown by their SMILES. pIC50: −log10 of the molar value.

With `CCC[C@@H]1O[C@@H](O[C@H]2CC[C@@]3(C)[C@H](CC[C@@H]4[C@@H]3CC[C@]3(C)[C@@H](C5=CC(=O)OC5)CC[C@]43O)C2)[C@H](O)[C@H](O)[C@H]1O`, the Activity turned out to be 15.692% in the assay on NCI-H460 [1]; 15.86% in the assay with NCI-H460 [2]; 20.15% in the assay on NCI-H460 [3]; 23.16% in the assay with NCI-H460 [4]; 34.1% in the assay on NCI-H460 [5]; 52.06% with NCI-H460 [6]. The Activity in the assay on NCI-H460 [7] was 84.94%; in the assay on NCI-H460 [8], 100%; in the assay on NCI-H460 [9] it was 100%; with NCI-H460 [10] it was 100%; with NCI-H460 [11] it was “Dose-dependent effect”. In the assay on NCI-H460 [11], this compound gave a pIC50 of 6.94. In addition, the viability at 0.001 µM in the assay on NCI-H460 [12] turned out to be 81.4%. For the same compound, the viability at 0.01 µM with NCI-H460 [13] was 39.3%. Besides, the viability at 0.025 µM in the assay with NCI-H460 [14] was determined as 16.1%. For the same compound, the viability at 0.05 µM in the assay on NCI-H460 [15] stood at 9.27%. Moreover, the viability at 0.1 µM in the assay with NCI-H460 [16] was 7.06%. The viability at 0.5 µM in the assay with NCI-H460 [17] is 5.87%. Also, in the assay on NCI-H460 [18], the viability at 1 µM is 5.81%. Further, the GI50 in the assay with NCI-H460 [19] was 4.88 nM; with NCI-H460 [20], “Dose-dependent effect”; in the assay with NCI-H460 [20] (NCI-H460, 48 h), 5 nM.

Turning to `CC(C)[C@@H]1O[C@@H](O[C@H]2CC[C@@]3(C)[C@H](CC[C@@H]4[C@@H]3CC[C@]3(C)[C@@H](C5=CC(=O)OC5)CC[C@]43O)C2)[C@H](O)[C@H](O)[C@H]1O`, the Activity turned out to be 15.425% in the assay on NCI-H460 [1]; 12.81% in the assay with NCI-H460 [2]; 19.33% in the assay with NCI-H460 [3]; 24.42% with NCI-H460 [4]; 37.08% in the assay on NCI-H460 [5]; 45.94% with NCI-H460 [6]. Further, the Activity in the assay on NCI-H460 [7] is 73.97%; in the assay on NCI-H460 [8] it was 100%; with NCI-H460 [9], 100%; in the assay on NCI-H460 [10], 100%; in the assay with NCI-H460 [11] it was “Dose-dependent effect”. Moreover, the pIC50 in the assay with NCI-H460 [11] is 6.89. The viability at 0.001 µM in the assay with NCI-H460 [12] was determined as 77.4%. The viability at 0.01 µM in the assay on NCI-H460 [13] turned out to be 47.3%. The viability at 0.025 µM with NCI-H460 [14] came out at 35%. Besides, the viability at 0.05 µM in the assay with NCI-H460 [15] came out at 22.8%. The viability at 0.1 µM with NCI-H460 [16] stood at 9.88%. Further, in the assay on NCI-H460 [17], the viability at 0.5 µM is 6.11%. Further, the viability at 1 µM with NCI-H460 [18] is 5.76%. Also, the concentration for 50% growth inhibition (GI50) is 6.32 nM in the assay on NCI-H460 [19]; “Dose-dependent effect” in the assay on NCI-H460 [20]; 6 nM in the assay on NCI-H460 [20] (NCI-H460, 48 h).

Turning to `CC[C@@H]1O[C@@H](O[C@H]2CC[C@@]3(C)[C@H](CC[C@@H]4[C@@H]3CC[C@]3(C)[C@@H](C5=CC(=O)OC5)CC[C@]43O)C2)CC[C@H]1O`, the Activity with NCI-H460 [1] was 18.75%; with NCI-H460 [2], 13.46%; with NCI-H460 [3] it was 19.43%; with NCI-H460 [4] it was 22.56%; in the assay on NCI-H460 [5], 39.69%; in the assay on NCI-H460 [6], 69.05%. In addition, the Activity in the assay with NCI-H460 [7] is 87.87%; with NCI-H460 [8], 99.58%; in the assay on NCI-H460 [9], 100%; in the assay with NCI-H460 [10] it was 100%; in the assay on NCI-H460 [11], “Dose-dependent effect”. The pIC50 in the assay with NCI-H460 [11] is 7.06. In addition, the viability at 0.001 µM in the assay on NCI-H460 [12] was 73.3%. In addition, the viability at 0.01 µM with NCI-H460 [13] worked out at 20.6%. Also, the viability at 0.025 µM with NCI-H460 [14] amounted to 9.23%. Further, the viability at 0.05 µM with NCI-H460 [15] is 8.21%. In the assay on NCI-H460 [16], the viability at 0.1 µM amounted to 6.81%. Also, the viability at 0.5 µM with NCI-H460 [17] was found to be 5.41%. For the same compound, the viability at 1 µM with NCI-H460 [18] came to 4.5%. The GI50 with NCI-H460 [19] is 2.19 nM; in the assay on NCI-H460 [20], “Dose-dependent effect”; in the assay with NCI-H460 [20] (NCI-H460, 48 h), 2 nM.

By pIC50 is commonly meant the IC50 on a negative log10 scale, so that one unit is a factor of ten. For orientation: GI50 means the concentration that inhibits growth by half.
